Test results from ChEMBL document CHEMBL4689842, “EUbOPEN Chemogenomics Library wave 1” (2021).

Tested on: U2OS
Experiment: Multiplex assay against U2OS
Type: toxicity, cell-based
Details: human
Outline: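 Values for tubulin, mitochondrial-mass and membrane-permeability phenotypes are per cents of cells with healthy nuclei. These cells were identified by CellPathfinder machine-learning gating of live cells that had been stained at seeding with Hoechst33342, BioTracker Green Microtubule Cytoskeleton Dye, MitoTracker Red and Annexin V Alexa Fluor 680 and imaged on a CQ1 microscope at 37°C and 5% CO2 after compound addition. The gating first set Hoechst high-intensity objects apart from normal cells, then split normal cells into healthy, pyknosed or fragmented nuclei, and pyknosed cells into mitotic or apoptotic.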

[1] = 12 h, 1 µM, compound concentration 1 uM, replicate 1
[2] = 12 h, 1 µM, compound concentration 1 uM, replicate 2
[3] = 12 h, 10 µM, compound concentration 10 uM, replicate 1
[4] = 12 h, 10 µM, compound concentration 10 uM, replicate 2
[5] = 24 h, 1 µM, compound concentration 1 uM, replicate 1
[6] = 24 h, 1 µM, compound concentration 1 uM, replicate 2
[7] = 24 h, 10 µM, compound concentration 10 uM, replicate 1
[8] = 24 h, 10 µM, compound concentration 10 uM, replicate 2
[9] = 48 h, 1 µM, compound concentration 1 uM, replicate 1
[10] = 48 h, 1 µM, compound concentration 1 uM, replicate 2
[11] = 48 h, 10 µM, compound concentration 10 uM, replicate 1
[12] = 48 h, 10 µM, compound concentration 10 uM, replicate 2

CN(C)C(=O)/C(C#N)=C/c1ccc(-c2nc3cnc4[nH]ccc4c3n2C2CCCCC2)o1
Population Apoptotic (%) [1]: 60% | Population Fragmented Nuclei (%) [1]: 17% | Population Healthy Nuclei (%) [1]: 69% | Population Hoechst High Intensity Objects (%) [1]: 8% | Population Membrane Permeable-Phenotype (%) [1]: 5% | Population Mitochondria Different-Phenotype (%) [1]: 14% | Population Mitotic Cells (%) [1]: 40% | Population Normal (%) [1]: 91% | Population Pyknosed Nuclei (%) [1]: 13% | Population Tubulin-Different-Phenotype (%) [1]: 8% | Total Cell Count [1]: 122 | Population Apoptotic (%) [2]: 57% | Population Fragmented Nuclei (%) [2]: 4% | Population Healthy Nuclei (%) [2]: 87% | Population Hoechst High Intensity Objects (%) [2]: 2% | Population Membrane Permeable-Phenotype (%) [2]: 2% | Population Mitochondria Different-Phenotype (%) [2]: 6% | Population Mitotic Cells (%) [2]: 42% | Population Normal (%) [2]: 97% | Population Pyknosed Nuclei (%) [2]: 7% | Population Tubulin-Different-Phenotype (%) [2]: 24% | Total Cell Count [2]: 75 | Population Apoptotic (%) [3]: 19% | Population Fragmented Nuclei (%) [3]: 17% | Population Healthy Nuclei (%) [3]: 56% | Population Hoechst High Intensity Objects (%) [3]: 49% | Population Membrane Permeable-Phenotype (%) [3]: 12% | Population Mitochondria Different-Phenotype (%) [3]: 55% | Population Mitotic Cells (%) [3]: 80% | Population Normal (%) [3]: 50% | Population Pyknosed Nuclei (%) [3]: 25% | Population Tubulin-Different-Phenotype (%) [3]: 75% | Total Cell Count [3]: 167 | Population Apoptotic (%) [4]: 18% | Population Fragmented Nuclei (%) [4]: 20% | Population Healthy Nuclei (%) [4]: 62% | Population Hoechst High Intensity Objects (%) [4]: 54% | Population Membrane Permeable-Phenotype (%) [4]: 13% | Population Mitochondria Different-Phenotype (%) [4]: 63% | Population Mitotic Cells (%) [4]: 81% | Population Normal (%) [4]: 45% | Population Pyknosed Nuclei (%) [4]: 17% | Population Tubulin-Different-Phenotype (%) [4]: 70% | Total Cell Count [4]: 91 | Population Apoptotic (%) [5]: 75% | Population Fragmented Nuclei (%) [5]: 12% | Population Healthy Nuclei (%) [5]: 79% | Population Hoechst High Intensity Objects (%) [5]: 5% | Population Membrane Permeable-Phenotype (%) [5]: 4% | Population Mitochondria Different-Phenotype (%) [5]: 8% | Population Mitotic Cells (%) [5]: 25% | Population Normal (%) [5]: 94% | Population Pyknosed Nuclei (%) [5]: 8% | Population Tubulin-Different-Phenotype (%) [5]: 6% | Total Cell Count [5]: 133 | Population Apoptotic (%) [6]: 54% | Population Fragmented Nuclei (%) [6]: 5% | Population Healthy Nuclei (%) [6]: 84% | Population Hoechst High Intensity Objects (%) [6]: 4% | Population Membrane Permeable-Phenotype (%) [6]: 2% | Population Mitochondria Different-Phenotype (%) [6]: 10% | Population Mitotic Cells (%) [6]: 45% | Population Normal (%) [6]: 95% | Population Pyknosed Nuclei (%) [6]: 9% | Population Tubulin-Different-Phenotype (%) [6]: 36% | Total Cell Count [6]: 81 | Population Apoptotic (%) [7]: 34% | Population Fragmented Nuclei (%) [7]: 17% | Population Healthy Nuclei (%) [7]: 56% | Population Hoechst High Intensity Objects (%) [7]: 44% | Population Membrane Permeable-Phenotype (%) [7]: 15% | Population Mitochondria Different-Phenotype (%) [7]: 45% | Population Mitotic Cells (%) [7]: 65% | Population Normal (%) [7]: 55% | Population Pyknosed Nuclei (%) [7]: 25% | Population Tubulin-Different-Phenotype (%) [7]: 55% | Total Cell Count [7]: 196 | Population Apoptotic (%) [8]: 44% | Population Fragmented Nuclei (%) [8]: 28% | Population Healthy Nuclei (%) [8]: 53% | Population Hoechst High Intensity Objects (%) [8]: 54% | Population Membrane Permeable-Phenotype (%) [8]: 12% | Population Mitochondria Different-Phenotype (%) [8]: 49% | Population Mitotic Cells (%) [8]: 55% | Population Normal (%) [8]: 45% | Population Pyknosed Nuclei (%) [8]: 17% | Population Tubulin-Different-Phenotype (%) [8]: 45% | Total Cell Count [8]: 125 | Population Apoptotic (%) [9]: 55% | Population Fragmented Nuclei (%) [9]: 8% | Population Healthy Nuclei (%) [9]: 85% | Population Hoechst High Intensity Objects (%) [9]: 0% | Population Membrane Permeable-Phenotype (%) [9]: 3% | Population Mitochondria Different-Phenotype (%) [9]: 7% | Population Mitotic Cells (%) [9]: 44% | Population Normal (%) [9]: 99% | Population Pyknosed Nuclei (%) [9]: 6% | Population Tubulin-Different-Phenotype (%) [9]: 10% | Total Cell Count [9]: 179 | Population Apoptotic (%) [10]: 30% | Population Fragmented Nuclei (%) [10]: 4% | Population Healthy Nuclei (%) [10]: 90% | Population Hoechst High Intensity Objects (%) [10]: 1% | Population Membrane Permeable-Phenotype (%) [10]: 1% | Population Mitochondria Different-Phenotype (%) [10]: 15% | Population Mitotic Cells (%) [10]: 70% | Population Normal (%) [10]: 98% | Population Pyknosed Nuclei (%) [10]: 5% | Population Tubulin-Different-Phenotype (%) [10]: 43% | Total Cell Count [10]: 104 | Population Apoptotic (%) [11]: 39% | Population Fragmented Nuclei (%) [11]: 26% | Population Healthy Nuclei (%) [11]: 47% | Population Hoechst High Intensity Objects (%) [11]: 44% | Population Membrane Permeable-Phenotype (%) [11]: 23% | Population Mitochondria Different-Phenotype (%) [11]: 18% | Population Mitotic Cells (%) [11]: 60% | Population Normal (%) [11]: 55% | Population Pyknosed Nuclei (%) [11]: 25% | Population Tubulin-Different-Phenotype (%) [11]: 36% | Total Cell Count [11]: 279 | Population Apoptotic (%) [12]: 63% | Population Fragmented Nuclei (%) [12]: 34% | Population Healthy Nuclei (%) [12]: 49% | Population Hoechst High Intensity Objects (%) [12]: 48% | Population Membrane Permeable-Phenotype (%) [12]: 27% | Population Mitochondria Different-Phenotype (%) [12]: 27% | Population Mitotic Cells (%) [12]: 36% | Population Normal (%) [12]: 51% | Population Pyknosed Nuclei (%) [12]: 16% | Population Tubulin-Different-Phenotype (%) [12]: 31% | Total Cell Count [12]: 172
